Calls of active or inactive are those of the source. The rule behind the calls is not given here.
Assays:
[1] = tested on: Heart; test: Cardiotoxicity in Langendorff-perfused Sprague-Dawley rat heart assessed as intraventricular conduction time at 0.01 uM by ECG analysis (reference value: 14.26 +/- 0.71 milliseconds); assay type: toxicity, tissue-based, Cardiac ventricle
[2] = tested on: Heart; test: Cardiotoxicity in Langendorff-perfused Sprague-Dawley rat heart assessed as corrected time duration of action potential at 0.1 uM by ECG analysis (reference value: 155.26 +/- 2.96 milliseconds); assay type: toxicity, tissue-based
[3] = molecular target: T1, Monoglyceride lipase (Homo sapiens, UniProt Q99685); test: Inhibition of recombinant C-terminal His6-tagged human MAGL expressed in Escherichia coli using 2-arachidonoyl-[3H]-glycerol as substrate incubated for 20 mins by scintillation counting method
T1 sequence (Q99685 whole entry): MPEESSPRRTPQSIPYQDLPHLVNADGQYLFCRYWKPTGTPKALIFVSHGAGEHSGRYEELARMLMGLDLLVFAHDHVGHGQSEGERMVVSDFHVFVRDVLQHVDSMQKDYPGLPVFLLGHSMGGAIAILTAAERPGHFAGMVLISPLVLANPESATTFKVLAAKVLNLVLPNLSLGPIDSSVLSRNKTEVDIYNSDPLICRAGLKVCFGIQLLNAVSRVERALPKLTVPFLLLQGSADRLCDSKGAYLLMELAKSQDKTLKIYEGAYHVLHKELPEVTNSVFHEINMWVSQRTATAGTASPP

[4] = tested on: Heart; test: Cardiotoxicity in Langendorff-perfused Sprague-Dawley rat heart assessed as heart rate at 0.1 uM by ECG analysis (reference value: 252.78 +/- 9.28 bpm); assay type: toxicity, tissue-based
[5] = tested on: Mus musculus; test: Reduction of disease index score in myelin oligodendrocyte glycoprotein (35 to 55)-induced C57BL/6J mouse experimental autoimmune encephalomyelitis model of multiple sclerosis at 3 mg/kg, ip dosed on day 6 postimmunization up to 21 day postimmunization measured from day 8 postimmunization; assay type: functional, organism-based
How it was run: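 Female C57BL/6J mice immunized with MOG35-55 were randomly assigned to groups. They received 3 mg/kg i.p. daily from 6 days post-immunization up to 21±1 d.p.i. AM251 or AM630, 1 mg/kg i.p., was given 10 min before each dose for 14 days. Clinical score was recorded daily and as cumulative score, reported as mean ± SEM. Group sizes were 4–9 mice.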

Row | Compound | Time [1] [ms] | Time [2] [ms] | IC50 [3] [nM] | Activity [4] [bpm] | Activity [5]
1 | O=C1[C@H](c2ccc(F)cc2)[C@@H](c2ccc3c(c2)OCO3)N1C1CCN(C(=O)n2cncn2)CC1 (racemic) [listing 1 of 2 here] | 13.5 | 154.6 | 7.4 | 252.65 | –
2 | O=C1[C@H](c2ccc(F)cc2)[C@@H](c2ccc3c(c2)OCO3)N1C1CCN(C(=O)n2cncn2)CC1 (racemic) [listing 2 of 2 here] | – | – | – | – | Active
